Test results as given in ChEMBL document CHEMBL4354828, “Discovery of Taniborbactam (VNRX-5133): A Broad-Spectrum Serine- and Metallo-β-lactamase Inhibitor for Carbapenem-Resistant Bacterial Infections” (J Med Chem, 2020).
≈ marks a conversion by molar mass, not a printed value.

Assays:
[1] = Inhibition of bacterial OXA-48 using nitrocefin as substrate preincubated for 15 mins followed by susbtrate addition and measured after 10 mins by spectrophotometric method; parameters: species or system Bacteria
[2] = Inhibition of bacterial VIM-2 using nitrocefin as substrate preincubated for 15 mins followed by susbtrate addition and measured after 10 mins by spectrophotometric method; parameters: species or system Bacteria
Method in brief: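 Purified β-lactamase inhibition. IC50 values are the average of duplicates unless otherwise indicated.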

[3] = system: Klebsiella pneumoniae; test: Inhibition of VIM-4 in Klebsiella pneumoniae assessed as meropenem antibacterial activity at 4 ug/ml after 16 to 20 hrs by CLSI-based microbroth dilution method (Rvb >= […] ug/ml)
[4] = system: Klebsiella pneumoniae; test: Inhibition of OXA-48 in Klebsiella pneumoniae assessed as meropenem antibacterial activity at 4 ug/ml after 16 to 20 hrs by CLSI-based microbroth dilution method (Rvb >= […] ug/ml)
[5] = biological target: Beta-lactamase VIM-2 (Pseudomonas aeruginosa) (UniProt Q9K2N0); test: Inhibition of VIM-2 in Pseudomonas aeruginosa assessed as meropenem antibacterial activity at 4 ug/ml after 16 to 20 hrs by CLSI-based microbroth dilution method (Rvb >= […] ug/ml)
[6] = system: Klebsiella pneumoniae; test: Inhibition of KPC-2 in Klebsiella pneumoniae assessed as meropenem antibacterial activity at 4 ug/ml after 16 to 20 hrs by CLSI-based microbroth dilution method (Rvb >= […] ug/ml)
[7] = Inhibition of bacterial KPC-2 using imipenem as substrate preincubated for 15 mins followed by susbtrate addition and measured after 10 mins by spectrophotometric method; parameters: species or system Bacteria
[8] = Inhibition of bacterial AmpC using nitrocefin as substrate preincubated for 15 mins followed by susbtrate addition and measured after 10 mins by spectrophotometric method; parameters: species or system Bacteria

SMILES	IC50 [1]	IC50 [2]	MIC [3]	MIC [4]	MIC [5]	MIC [6]	IC50 [7]	IC50 [8]
NC[C@H]1CC[C@H](CC(=O)N[C@H]2Cc3cccc(C(=O)O)c3OB2O)CC1	1800 nM	1600 nM	8 µg/mL (≈ 22.2 µM)	2 µg/mL (≈ 5.55 µM)	4 µg/mL (≈ 11.1 µM)	1 µg/mL (≈ 2.78 µM)	100 nM	25 nM
O=C(C[C@H]1CC[C@H](NCc2cnc[nH]2)CC1)N[C@H]1Cc2cccc(C(=O)O)c2OB1O	454 nM	477 nM	8 µg/mL (≈ 18.8 µM)	8 µg/mL (≈ 18.8 µM)	1 µg/mL (≈ 2.35 µM)	1 µg/mL (≈ 2.35 µM)	36 nM	14 nM
N[C@H]1CC[C@@H](CC(=O)N[C@H]2Cc3cccc(C(=O)O)c3OB2O)CC1	18000 nM	1670 nM	32 µg/mL (≈ 92.4 µM)	16 µg/mL (≈ 46.2 µM)	32 µg/mL (≈ 92.4 µM)	2 µg/mL (≈ 5.78 µM)	120 nM	5 nM
NCCN[C@H]1CC[C@@H](CC(=O)N[C@H]2Cc3cccc(C(=O)O)c3OB2O)CC1	670 nM	130 nM	4 µg/mL (≈ 10.3 µM)	8 µg/mL (≈ 20.6 µM)	0.5 µg/mL (≈ 1.28 µM)	8 µg/mL (≈ 20.6 µM)	30 nM	35 nM
